# Hits are enriched below; roughly 1.9% of the tested compounds scored in any of these assays.
# HIV Rev-RRE inh – disrupts HIV-1 Rev binding to RRE RNA | P05866 | Rev peptide-RRE RNA binding, FRET | inhibition, % at 8 µM | 97,000 tested, 0.79% active;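 active = inhibition above the screen-wide mean plus 3 SD, cut at about 35% in these data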;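 note: 0% = median DMSO wells and 100% = median Neomycin B control wells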
#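 Assay system: labelled RRE RNA duplex and labelled Rev peptide / Medium: HEPES pH 7.5 salt buffer with EDTA / Reagent: labelled Rev peptide / Schedule: 5 + 15 min at 25 °C / Signal: FRET, excitation 480 nm, emission 540 nm donor and 671 nm acceptor / Benchmarks: DMSO and neomycin B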
# FAK inh – inhibitors of human focal adhesion kinase | Q05397 | biochemical FAK kinase activity assay | inhibition, %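 (tested at 7 µM)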 | 97,000 tested, 0.84% active | AID 727;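 note: 0% = DMSO and 100% = reference compound high control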
# LYP inh 2 – inhibitors of human LYP (PTPN22) phosphatase. inhibition, % at 2 µM. Q9Y2R2. 96,000 tested, 0.21% active. recombinant LYP catalytic domain, DiFMUP fluorescence. AID 640;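 active = inhibition at 2 µM at or above a set limit, the screen mean plus 3 SD, cut at about 24% in these data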;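 note: 0% = DMSO with enzyme and 100% = enzyme fully blocked by orthovanadate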
# LYP act – increases human PTPN22 phosphatase activity. recombinant LYP, DiFMUP fluorescence; 0 = plate median, 100 = signal doubled. Q9Y2R2. activation, % at 2 µM. 96,000 tested, 0.11% active;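 active = activation at 2 µM above a set limit, the mean plus 5 SD, cut at about 37% in these data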
# EphB4 antag – blocks human EphB4 binding to ephrin-B2 | 97,000 tested, 0.15% active | P54760 | EphB4 LBD / TNYL-RAW-Alexa532 peptide, fluorescence polarization | inhibition, % at 7 µM;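 active = inhibition above the screen-wide mean inhibition plus 3 SD, cut at about 15% in these data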;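 note: 0% = DMSO wells and 100% = excess unlabeled TNYL-RAW peptide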
# Target sequence (P54760 whole entry, looked up, the tested form may be a part): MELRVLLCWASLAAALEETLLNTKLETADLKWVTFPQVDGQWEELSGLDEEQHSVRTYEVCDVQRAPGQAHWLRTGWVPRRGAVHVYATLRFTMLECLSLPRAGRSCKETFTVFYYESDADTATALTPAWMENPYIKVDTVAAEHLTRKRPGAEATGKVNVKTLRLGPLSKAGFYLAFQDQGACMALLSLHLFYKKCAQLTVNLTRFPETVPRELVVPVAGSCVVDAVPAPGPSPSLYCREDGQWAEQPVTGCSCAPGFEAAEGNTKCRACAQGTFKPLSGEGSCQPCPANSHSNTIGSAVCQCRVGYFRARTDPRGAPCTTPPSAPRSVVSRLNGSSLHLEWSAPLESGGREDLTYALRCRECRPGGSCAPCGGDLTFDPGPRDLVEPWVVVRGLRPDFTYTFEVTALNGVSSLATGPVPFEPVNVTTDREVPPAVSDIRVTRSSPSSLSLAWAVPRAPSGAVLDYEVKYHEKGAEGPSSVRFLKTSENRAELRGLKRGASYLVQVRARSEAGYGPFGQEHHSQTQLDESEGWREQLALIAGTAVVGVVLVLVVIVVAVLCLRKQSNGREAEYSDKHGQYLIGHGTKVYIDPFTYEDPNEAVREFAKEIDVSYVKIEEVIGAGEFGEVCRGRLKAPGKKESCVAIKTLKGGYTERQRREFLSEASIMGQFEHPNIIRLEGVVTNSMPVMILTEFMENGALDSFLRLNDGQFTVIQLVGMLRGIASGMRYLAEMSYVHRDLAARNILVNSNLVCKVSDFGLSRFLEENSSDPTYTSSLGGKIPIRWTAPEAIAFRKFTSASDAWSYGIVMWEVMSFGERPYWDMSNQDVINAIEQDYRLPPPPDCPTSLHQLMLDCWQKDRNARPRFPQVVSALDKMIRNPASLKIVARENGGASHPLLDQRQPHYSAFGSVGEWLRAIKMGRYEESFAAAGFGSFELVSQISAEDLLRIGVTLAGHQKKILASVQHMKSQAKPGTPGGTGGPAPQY
# FAK inh conf – confirmation of human focal adhesion kinase (FAK) inhibitors. inhibition, % at 7 µM. FAK kinase biochemical inhibition assay. 750 tested, 28% active. shares compounds with FAK inh
# The depositor's hits bear a star; x = no result given; [ ] = another dose, or the depositor's remark. Cut-off read from the data, not from the text of the source, unless noted: active = inhibition above about 19%; inactive = the rest.
SMILES,HIV Rev-RRE inh,FAK inh,LYP inh 2,LYP act,EphB4 antag,FAK inh conf
O=C(Cn1c(=O)n(Cc2ccco2)c(=O)c2c3c(sc21)CCCCC3)Nc1ccccc1,1,32*,21,-19,-1,4
Clc1ccc2[nH]c3c(NCCCN4CCOCC4)ncnc3c2c1,10,12,-1,-2,-1,x
CCOCCCN1CN(S(=O)(=O)c2ccc(Cl)cc2)c2nc3ccccc3nc21,10,1,0,3,4,x
Cc1ccc(NC(=O)c2ccc(OC(=O)CCN3C(=O)c4ccccc4C3=O)cc2)cc1,7,20*,4,-1,6,11
O=C(COC(=O)c1cc([N+](=O)[O-])ccc1NCc1ccccc1)NC1CCCc2ccccc21 (configuration not stated),12,1,11,-9,0,x
Cc1ccc(-c2onc3ccc(C=O)cc23)cc1,10,22*,6,-5,1,30*
CCC(NC(=O)Nc1ccc(O)cc1)(C(F)(F)F)C(F)(F)F,5,20*,4,-6,4,-1
Cc1c(N2C(=O)c3ccc4c5c(ccc(c35)C2=O)CC4)c(=O)n(-c2ccccc2)n1C,-28,70*,1,-4,-1,41*
CC(Sc1nc(NCc2ccccc2)nc(N(C)C)n1)C(=O)Nc1ccccc1 (configuration not stated),7,22*,11,-7,2,10
COc1ccc(-c2cn[nH]c2N)c(OC)c1,5,31*,7,-11,4,1
CCNC(=S)N(Cc1ccc(OC)cc1)C1CC(=O)N(c2ccc(OCC)cc2)C1=O (configuration not stated),4,-3,4,1,-7,x
Cc1cc(C)n(-c2nc(Nc3ccccc3)nc(-n3nc(C)cc3C)n2)n1,5,26*,2,-3,2,9
O=c1cc(-c2ccco2)oc2c1ccc1ccccc12,0,26*,3,-2,-1,22*
CCc1ccc(OCC(=O)N/N=C2\CC(=O)c3ccccc32)cc1,-2,32*,13,-12,5,2
Cc1cc(C)c(S(=O)(=O)NCc2cn3c(C)csc3n2)cc1C,10,6,-7,7,19*,x
CCOc1cc(CNc2ccc(O)cc2)cc(Br)c1OCc1ccccc1F,2,22*,11,-10,4,3
O=C1NCCc2c1[nH]c1c(Cl)ccc(Cl)c21,2,73*,3,-5,2,62*
N#C/C(=C\c1ccc(-c2ccccc2)o1)C(=O)Nn1cnnc1,4,-1,6,-3,1,x
CCOC(=O)c1cnc2c(-c3ccccc3)c(C)nn2c1N,3,-2,2,0,2,x
COC1(OC)N=C(N)C2(C#N)C(c3ccccc3)NC(C)=CC12C#N (configuration not stated),7,6,3,0,3,x
O=C1Nc2ccccc2S/C1=C/Nc1cccc(Cl)c1,0,26*,6,-3,1,6
COc1ccccc1CN(C(=O)c1ccco1)C(C(=O)NC1CCCC1)c1ccncc1 (configuration not stated),7,-3,0,-2,0,x
COc1cc(OC)c(C2N(c3ccccn3)C(=O)C3CCCN32)cc1OC (configuration not stated),2,1,3,-5,-7,x
O=C(Nc1cccc(Cl)c1)ON=C1c2ccccc2-c2ccccc21,9,39*,4,-1,5,5
CCCOc1ccc(C(=O)N2CCN(c3ccc(N)cc3Cl)CC2)cc1,-1,3,1,2,2,x
SMILES,HIV Rev-RRE inh,FAK inh,LYP inh 2,LYP act,EphB4 antag,FAK inh conf
CC1CCc2c(sc3nc(SCC(=O)NCc4ccco4)nc(N)c23)C1 (configuration not stated),4,2,-4,3,-7,x
CCCCCC(C(=O)O)C(C)CC(=O)NC1CCCCC1 (configuration not stated),1,-8,-4,2,-4,x
COc1ccc(Cc2nnc3n2N=C(c2cc4ccccc4o2)CS3)cc1OC,5,-1,4,-5,1,x
CCOc1ccc(/C=C\C(C)=N\O)cc1,2,20*,-11,8,2,8
Nc1ncnc2nc(SCc3ccccc3)[nH]c12,8,38*,11,-8,1,13
C=CCN1C(=O)/C(=C2/C(=O)N(CC(=O)O)c3ccccc32)S/C1=N/c1nccs1,-37,22*,20,-16,4,10
O/N=C/c1cc(Br)ccc1OCc1cccc(F)c1,14,20*,4,2,1,6
C#CCOc1c(Br)cc(/C=N\NC(=O)CN2CCOCC2)cc1OCC,8,1,-2,5,3,x
CCc1nnc(NC(=O)c2cc3ccccc3oc2=O)s1,7,12,5,-2,7,x
CCc1nnc(NS(=O)(=O)c2ccc(NC(=S)NC(=O)/C=C/c3ccc(C(C)C)cc3)cc2)s1,1,17,33*,-31,-1,x
CCCCCCCCCCCC(=O)N/N=C/c1ccco1,11,1,6,-10,6,x
CCCCn1c(=O)[nH]c2ccccc21,7,4,-4,1,0,x
Cc1ccccc1NC(=O)CN(c1ccc(F)cc1)S(C)(=O)=O,1,2,-9,8,-6,x
Cc1oc(-c2ccccc2)cc1C(=O)Nc1cccc(C(=O)O)c1,3,-2,-1,0,-9,x
COc1ccc(C(=O)NCCc2nnc(SCC(=O)Nc3ccccc3C(C)C)n2C)cc1,6,2,-11,12,-10,x
O=c1cc(-c2ccccc2)c2ccccc2[nH]1,8,19*,0,-3,6,-1
O=C1CC(c2ccco2)CC2=C1C=Nc1ccccc1N2 (configuration not stated),4,22*,-6,6,6,0
COc1cccc2cc(-c3nc(-c4cccs4)cs3)c(=O)oc12,15,4,2,-3,1,x
COc1ccc(N2Cc3cccc(C(=O)NC(C)CCc4ccco4)c3C2=O)cc1 (configuration not stated),-16,33*,5,-7,-4,5
O=C(Cn1c(=O)n(Cc2ccco2)c(=O)c2c3c(sc21)CCCCC3)c1ccccc1,2,30*,16,-14,2,3
COc1ccc(-c2cn[nH]c2N)cc1,6,6,-35,31,-2,x
CCC(C)(C)NC(=O)CN(C(=O)CNS(=O)(=O)c1ccc(C)cc1)c1ccc2c(c1)OCCO2,8,-2,-11,8,7,x
Cc1c(C(=O)OCC(C)C)[nH]c2c1C(=O)CC(c1ccco1)C2 (configuration not stated),4,15,3,-4,2,x
CCC(C(=O)NC1CCCC1)N(Cc1ccc2c(c1)OCO2)C(=O)c1snc(C(N)=O)c1N (configuration not stated),6,9,-2,1,0,x
Cc1oc(-c2ccccc2)cc1C(=O)Nc1cccc2ccccc12,-1,26*,3,-1,2,25*
O=c1[nH]cnc2sc3c(c12)CCCC3,3,26*,7,-4,3,10
